ChEMBL document CHEMBL6177920, “Natural product-inspired [3 + 2] cycloaddition-based spirooxindoles as dual anticancer agents: synthesis, characterization, and biological evaluation by in vitro and in silico methods” (RSC Med Chem, 2025)
The source made the active and inactive calls. The calls are words filed in the database; no cut-off is given here.

Legend:
MDA-MB-468 [1] = experiment: Antiproliferative activity against human MDA-MB-468 cells assessed as inhibition of cell proliferation incubated for 24 to 72 hrs by SRB assay; type: functional, cell-based
How it was run: (§1)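 Cells seeded 1 × 10^4/well in DMEM + 10% FBS, incubated overnight at 37 °C, 5% CO2. Treated with serial dilutions, 62.5–1000 µM for MDA-MB-468 and 62.5–2000 µM for HCT 15, for 24, 48 and 72 h. DMSO 0.5% in the 2x working stock. Sulforhodamine-B read-out, % inhibition = (control − sample)/control × 100. Triplicate experiments, ≥4 replicates per concentration.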

HCT-15 [2] = experiment: Antiproliferative activity against human HCT-15 cells assessed as inhibition of cell proliferation incubated for 24 to 72 hrs by SRB assay; type: functional, cell-based; how it was run: as §1
HCT-15 [3] = experiment: Induction of cell cycle arrest in human HCT-15 cells assessed as decrease in cells at G2/M phase at 100 uM; type: functional, cell-based
How it was run: (§2)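 HCT 15 cells at 2 × 10^5/2 mL/well treated 48 h with 50, 100 or 200 µM, with DMSO control. Trypsinized, centrifuged 300 × g for 5 min, fixed 30 min in cold 70% ethanol on ice. Treated with RNase A 4 h, then propidium iodide 10 min at room temperature. Flow cytometry gave % sub-G0/G1, G0/G1, S and G2/M.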

HCT-15 [4] = experiment: Induction of cell cycle arrest in human HCT-15 cells assessed as decrease in cells at G0/G1 phase at 100 uM; type: functional, cell-based; how it was run: as §2
HCT-15 [5] = experiment: Induction of cell cycle arrest in human HCT-15 cells assessed as decrease in cells at S phase at 100 uM; type: functional, cell-based; how it was run: as §2
MDA-MB-468 [6] = experiment: Induction of apoptosis in human MDA-MB-468 cells assessed as increase in caspase 3 activity; type: functional, cell-based
How it was run: (§3)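 Cells seeded 5 × 10^5/2 mL and incubated overnight at 37 °C. Treated 24 h at 37 °C with 62.5–1000 µM (MDA-MB-468) or 62.5–2000 µM (HCT 15), then a further 24 h incubation step. Trypsinized, fixed in cold 70% ethanol 30 min at −20 °C, PBS-washed, stained 30 min in the dark at room temperature with anti-caspase-3/7 antibody. FACS on FL1 gave % caspase-3 cells; mean ± SD of triplicates.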

HCT-15 [7] = experiment: Induction of apoptosis in human HCT-15 cells assessed as decrease in caspase 3 activity; type: functional, cell-based; how it was run: as §3
MDA-MB-468 [8] = experiment: Induction of apoptosis in human MDA-MB-468 cells assessed as cell death by measuring red signals by acridine orange/EtBr staining based analysis; type: functional; details: read-out: LD50 (the source's name)
How it was run: (§4)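 Cells seeded 0.3 × 10^6/well and grown about 36 h. Exposed 48 h to 250, 500 and 1000 µM (MDA-MB-468) or 500, 1000 and 2000 µM (HCT 15); 0.5% DMSO control. Trypsinized, stained 5 min with EtBr (100 µM) plus acridine orange (100 µM). Fluorescence microscopy counted green live versus orange dead cells, reported as % dead cells.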

HCT-15 [9] = experiment: Induction of apoptosis in human HCT-15 cells assessed as cell death by measuring red signals by acridine orange/EtBr staining based analysis; type: functional; details: read-out: LD50 (the source's name); how it was run: as §4
HCT-15 [10] = experiment: Induction of cell cycle arrest in human HCT-15 cells assessed as decrease in cells at sub G0/G1 phase at 100 uM; type: functional, cell-based; how it was run: as §2
MDA-MB-468 [11] = experiment: Induction of cell cycle arrest in human MDA-MB-468 cells assessed as increase in cells at sub G0/G1 phase at 200 uM (reference value: 1.78 %); type: functional
How it was run: (§5)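 MDA-MB-468 or HCT 15 cells were seeded at 2 × 10^5 per 2 mL well in 6-well plates and exposed for 48 h to 50, 100 or 200 µM, with DMSO as control. Cells were trypsinized, spun 300×g for 5 min at 25 °C and fixed in cold 70% ethanol (30 min, ice). RNase A (100 µM, 4 h) was added, then PI (stock 50 µM, 10 min, RT). Phase distribution (sub-G0/G1, G0/G1, S, G2/M) was read by flow cytometry.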

MDA-MB-468 [12] = experiment: Induction of cell cycle arrest in human MDA-MB-468 cells assessed as decrease in cells at S phase at 50 to 200 uM; type: functional, cell-based; details: dose 50-200 µM; how it was run: as §5
MDA-MB-468 [13] = experiment: Induction of cell cycle arrest in human MDA-MB-468 cells assessed as decrease in cells at G2/M phase at 50 to 200 uM; type: functional, cell-based; details: dose 50-200 µM; how it was run: as §5
MDA-MB-468 [14] = experiment: Induction of cell cycle arrest in human MDA-MB-468 cells assessed as increase in cells at G0/G1 phase at 50 uM; type: functional, cell-based; how it was run: as §5
MDA-MB-468 [15] = experiment: Induction of cell cycle arrest in human MDA-MB-468 cells assessed as decrease in cells at G0/G1 phase at 100 to 200 uM; type: functional, cell-based; details: dose 100-200 µM; how it was run: as §5
HCT-15 [16] = experiment: Induction of cell cycle arrest in human HCT-15 cells assessed as accumulation of cells at G2/M phase at 200 uM (reference value: 12.25 %); type: functional; details: time 48 hrs
HCT-15 [17] = experiment: Induction of cell cycle arrest in human HCT-15 cells assessed as decrease in cells at G0/G1 phase at 50 to 200 uM; type: functional, cell-based; details: dose 50-200 µM; how it was run: as §5
HCT-15 [18] = experiment: Induction of cell cycle arrest in human HCT-15 cells assessed as decrease in cells at S phase at 50 to 200 uM; type: functional, cell-based; details: dose 50-200 µM; how it was run: as §5
MDA-MB-468 [19] = experiment: Induction of apoptosis in human MDA-MB-468 cells assessed as increase in caspase 3 activity at 62.5 to 1000 uM; type: functional, cell-based; details: dose 62.5-1000 µM
How it was run: (§6)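 Cells were plated at 5 × 10^5 per 2 mL in 6-well plates and held overnight at 37 °C in CO2. They were then treated for 24 h at 37 °C, with MDA-MB-468 at 62.5–1000 µM and HCT 15 at 62.5–2000 µM. Cells were trypsinized, fixed 30 min at −20 °C in cold 70% ethanol, PBS-washed and labelled with anti-caspase-3/7 antibody (30 min, dark, RT). Flow cytometry (FL1) gave % caspase-3-expressing cells, triplicate, mean ± SD.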

HCT-15 [20] = experiment: Induction of apoptosis in human HCT-15 cells assessed as decrease in caspase 3 activity at 2000 uM; type: functional, cell-based; how it was run: as §6
MCF7 = experiment: Induction of cell cycle arrest in human MCF7 cells assessed as increase in cells at sub G0/G1 phase at 200 uM incubated for 48 hrs by flow cytometric analysis (reference value: 2.57 %); type: functional
HCT-15 [21] = experiment: Induction of cell cycle arrest in human HCT-15 cells assessed as decrease in cells at G2/M phase at 200 uM; type: functional, cell-based; how it was run: as §2
HCT-15 [22] = experiment: Induction of cell cycle arrest in human HCT-15 cells assessed as reduction in G0/G1 phase at 200 uM; type: functional, cell-based; how it was run: as §2
HCT-15 [23] = experiment: Induction of cell cycle arrest in human HCT-15 cells assessed as reduction in S phase at 200 uM; type: functional, cell-based; how it was run: as §2

Structure (SMILES): O=c1[nH]cc(F)c(=O)[nH]1 [FLUOROURACIL]
- IC50 (MDA-MB-468 [1]): 551 µM
- IC50 (HCT-15 [2]): 579 µM
- Activity (HCT-15 [3]): Active
- Activity (HCT-15 [4]): Active
- Activity (HCT-15 [5]): Active
- IC50 (MDA-MB-468 [6]): 495 µM
- IC50 (HCT-15 [7]): 426 µM
- CC50 (MDA-MB-468 [8]): 495 µM
- CC50 (HCT-15 [9]): 426 µM
- Activity (HCT-15 [10]): inactive

Structure (SMILES): CCOc1ccc([C@@H]2C3CSCN3[C@]3(C(=O)Nc4ccccc43)[C@H]2C(=O)c2ccc(C)cc2)cc1OC (stereo not given in full)
- IC50 (MDA-MB-468 [1]): 361 µM
- IC50 (HCT-15 [2]): 274 µM
- Activity (MDA-MB-468 [11]): 44.5%
- Activity (MDA-MB-468 [12]): Active
- Activity (MDA-MB-468 [13]): Active
- Activity (MDA-MB-468 [14]): inactive
- Activity (MDA-MB-468 [15]): Active
- Activity (HCT-15 [16]): 43.5%
- Activity (HCT-15 [17]): Active
- Activity (HCT-15 [18]): Active
- Activity (MDA-MB-468 [19]): Active
- Activity (HCT-15 [20]): inactive
- IC50 (MDA-MB-468 [6]): 407 µM
- IC50 (HCT-15 [7]): 365 µM
- CC50 (MDA-MB-468 [8]): 281 µM
- CC50 (HCT-15 [9]): 312 µM

Structure (SMILES): C=C1CC[C@H](O)C/C1=C/C=C1\CCC[C@]2(C)[C@@H]([C@H](C)CCCC(C)C)CC[C@@H]12 [CHOLECALCIFEROL]
- Activity (MCF7): 46.66%
- Activity (HCT-15 [21]): Active
- Activity (HCT-15 [22]): Active
- Activity (HCT-15 [23]): Active
